Assay results from different studies.
Observed: cell growth or viability

Structure (SMILES)	cell line	method	concentration	time	measurement	result
O=C(Nc1ccccc1/N=c1\cc(-c2ccc3c(c2)OCO3)oc2ccccc12)N1CCOCC1	MDA-MB-231	CCK-8	1 µM		inhibition	-4.28%
COc1cc(C(=O)c2nc(-c3cccc4[nH]ccc34)c(C)[nH]2)cc(OC)c1OC	A-375	MTS		72 h	IC50	0.0161 µM
O=C(Nc1ccc(Cl)cc1)Nc1ccc(Oc2nc3ccccc3n3cnnc23)cc1	MDA-MB-231	MTT	25 µM	24 h	viability	77.3%
C[C@H](N)C(=O)Nc1ccccc1/N=c1\cc(-c2ccc3c(c2)OCCO3)oc2c([N+](=O)[O-])cccc12	MDA-MB-231	CCK-8	1 µM		inhibition	-3.63%
COc1cccc2c1C(=O)c1c(O)c3c(c(O)c1C2=O)C[C@@](O)(C(=O)CO)C[C@@H]3O[C@H]1C[C@H](N)[C@H](O)[C@H](C)O1	MRC5	MTT		75 h	IC50	2.7 µM
COc1cc(C(=O)c2nc(-c3cccc4cc[nH]c34)c[nH]2)cc(OC)c1OC	A-375	MTS		72 h	IC50	0.0205 µM
Nc1ccccc1/N=c1\cc(-c2ccc3c(c2)OCO3)oc2ccccc12	MDA-MB-231	CCK-8	1 µM		inhibition	2.58%
O=C(Nc1ccc(Oc2nc3ccccc3n3cnnc23)cc1)Nc1cccc(Cl)c1	MDA-MB-231	MTT	100 µM	24 h	viability	29.3%
NCCCC(=O)Nc1ccccc1/N=c1\cc(-c2ccc3c(c2)OCO3)oc2ccccc12	MDA-MB-231	CCK-8	1 µM		inhibition	8.02%
COc1cc(C(=O)c2nc(-c3ccsc3)c[nH]2)cc(OC)c1OC	A-375	MTS		72 h	IC50	0.0432 µM
Cc1nc(Nc2ncc(C(=O)Nc3c(C)cccc3Cl)s2)cc(N2CC[C@H](O)C2)n1	SU-DHL-1	ATP luminescence	10 µM	72 h	inhibition	11%
Cn1nnc2c(C(N)=O)ncn2c1=O	human Astrocyte	MTT			IC50	2080 µM
CNC(=O)c1cc(Oc2ccc(NC(=O)Nc3ccc(Cl)c(C(F)(F)F)c3)cc2)ccn1	MDA-MB-231	MTT	3.125 µM	24 h	viability	70.2%
O=C(NN=Cc1ccc([N+](=O)[O-])s1)C1CC(=O)N(c2ccc(F)cc2F)C1 (stereo not drawn)	A-375	MTT	100 µM	72 h	viability	4.41%
O=C(Nc1ccccc1)Nc1ccc(Oc2nc3ccccc3n3cnnc23)cc1	MDA-MB-231	MTT	100 µM	24 h	viability	41.6%
C[C@H](N)C(=O)Nc1ccccc1/N=c1\cc(-c2ccc3c(c2)OCO3)oc2ccccc12	MDA-MB-231	CCK-8	1 µM		inhibition	7.31%
COc1cccc(NC(=O)Nc2ccc(Oc3nc4ccccc4n4cnnc34)cc2)c1	MDA-MB-231	MTT	100 µM	24 h	viability	24.6%
COc1cc(C(=O)c2nc(-c3ccnc4[nH]ccc34)c[nH]2)cc(OC)c1OC	A-375	MTS		72 h	IC50	0.0285 µM
